Measured values from the array DNA melting data of Ke et al. (doi:10.1101/2024.01.08.574731).

How the values were obtained:
[1] = folding enthalpy; higher = less favourable; fluorescence melt of hairpins on a sequencing array, two-state fit; conditions: sodium 0.088 M
Procedure, shortened: (§1)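 On a sequenced MiSeq flow cell, library hairpins with annealed Cy3 and quencher oligos were imaged for Cy3 fluorescence in 2.5 °C steps up to 60 °C, in 50 mM Na-HEPES pH 8.0, 25 mM NaCl. Normalisation used pre-quench Cy3 and control constructs. Bootstrapped two-state fits gave melting temperature and folding enthalpy, combined by inverse variance across four replicates and with fitted temperatures raised by 9.35 °C to match UV melts.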

[2] = melting temperature; fluorescence melt of hairpins on a sequencing array, two-state fit, raised by 9.35 °C to match UV melts; conditions: sodium 0.088 M
Procedure, shortened: as §1

| Sequence | folding enthalpy [1] | Tm [2] |
| --- | --- | --- |
| GGCCCTGGAAACAGGGTC (.(((((....))))).) | -36 kcal/mol | 58.9 °C |
| GCGAGACCGAAAGGTCGC (((..(((....)))))) | -10.3 kcal/mol | 59.1 °C |
| GCTTGCCGAAAGGCAGC (((.(((....)))))) | -14.4 kcal/mol | 60.1 °C |
| GATCCCAGACGGGATC ((((((....)))))) | -37.1 kcal/mol | 58.6 °C |
| GTTCCAGAAATGGAAC ((((((....)))))) | -32.2 kcal/mol | 53.4 °C |
| GCTACGCGAAAGCTTGGC ((.(.((....)).).)) | -17.4 kcal/mol | 41.1 °C |
| GCGAACGAAAGTTACGC ((((((....))).))) | -22.7 kcal/mol | 51.5 °C |
| GGCTTTGGAAACAAGGTC (.(.(((....))).).) | -13.9 kcal/mol | 32.2 °C |
| GATCGGTAACCGATC ((((((...)))))) | -35.5 kcal/mol | 56.1 °C |
| GATGAAGGAAACTTCGTC ((.((((....)))).)) | -27 kcal/mol | 42.4 °C |
| GGGCCCCGAAAGGGACCC (((.(((....))).))) | -26 kcal/mol | 69 °C |
| GGGAGCGAAAGCTGGCCC ((((((....)))..))) | -14 kcal/mol | 39.8 °C |
| CGCGGAACATTCCGCG ((((((....)))))) | -35.9 kcal/mol | 65.3 °C |
| GGGTGCGAAAGCATGCCC ((((((....)))..))) | -15.7 kcal/mol | 49.6 °C |
| GAAAAAGGAAACTTTTTC (((((((....))))))) | -39.7 kcal/mol | 46 °C |
| GTCCAAGGAAACTTGGGC (.(((((....))))).) | -46.6 kcal/mol | 51.1 °C |
| GAATCGGGAAACTGGTTC (((.(.(....).).))) | -19.8 kcal/mol | 29.3 °C |
| GCATCGCGAAAGCGGGGC ((..(((....)))..)) | -22.2 kcal/mol | 63.1 °C |
| GATCAGAGCCTGATC ((((((...)))))) | -25.4 kcal/mol | 47.4 °C |
| GGTTTACGAAAGTATACC (((.(((....))).))) | -39.3 kcal/mol | 45.5 °C |
| GTCTGGGGAAACCCAGGC (.(((((....))))).) | -28.1 kcal/mol | 55.5 °C |
| GATCGTAGCGACGATC ((((((....)))))) | -38.9 kcal/mol | 54.9 °C |
| CGCGGACTCCTCCGCG ((((((....)))))) | -37.2 kcal/mol | 68.9 °C |

| Sequence | folding enthalpy [1] | Tm [2] |
| --- | --- | --- |
| GATCGGCTGCCGATC ((((((...)))))) | -55.3 kcal/mol | 57.2 °C |
| GCTCCGCGAAAGCAGCGC ((.(.((....)).).)) | -17.1 kcal/mol | 43.7 °C |
| GCTATCGAAAGATTCAGC ((((((....)))..))) | -11.6 kcal/mol | 29.6 °C |
| GATCATACTGATGATC ((((((....)))))) | -30.2 kcal/mol | 46.3 °C |
| GGGTAACGAAAGTTTCCC (((.(((....))).))) | -43 kcal/mol | 50.3 °C |
| GATCTCCATCGAGATC ((((((....)))))) | -34.4 kcal/mol | 50.7 °C |
| GACACCGAAAGGTGGGTC ((((((....)))..))) | -11.2 kcal/mol | 65.5 °C |
| GCGCCGCGAAAGCCACGC (((..((....))..))) | -17.4 kcal/mol | 50.1 °C |
| GCATCCCGAAAGGGCTGC (((.(((....))).))) | -36.2 kcal/mol | 56.2 °C |
| GAGAGAACGAAAGTTCTC (((..(((....)))))) | -14.7 kcal/mol | 52.5 °C |
| GCTATCACGAAAGTGAGC (((..(((....)))))) | -14.1 kcal/mol | 36.1 °C |
| GGCCGTTCGAAAGAAGCC (((..(((....)))))) | -13.8 kcal/mol | 27.6 °C |
| GGTCGAGGAAACTCGGCC ((.((((....)))).)) | -53.9 kcal/mol | 59.5 °C |
| GACGTGCCGAAAGGCGTC (((..(((....)))))) | -13.3 kcal/mol | 46.8 °C |
| GTAAAGCCGAAAGGCTAC (((..(((....)))))) | -8.48 kcal/mol | 35.5 °C |
| GAGGATGGAAACATTCTC (((.(((....))).))) | -25.5 kcal/mol | 42.6 °C |
| GGTAACGAAAGTTCACC ((((((....))).))) | -21.2 kcal/mol | 38.3 °C |
| GTAGCCGGAAACGGCTGC (.(((((....))))).) | -15.9 kcal/mol | 60.9 °C |
| GGCTGTACGAAAGTAGCC (((..(((....)))))) | -27.5 kcal/mol | 51.1 °C |
| CGCACGGAAACGTAAGCG ((((((....)))..))) | -34.5 kcal/mol | 46.4 °C |
| GTGGCCGCGAAAGCGCAC (((..(((....)))))) | -9.11 kcal/mol | 48.4 °C |
| GATGCTGGAAACGGCATC (((((.(....).))))) | -44.1 kcal/mol | 54.3 °C |
| GGCCGTCGAAAGACGCC (((.(((....)))))) | -17.2 kcal/mol | 62.8 °C |

| Sequence | folding enthalpy [1] | Tm [2] |
| --- | --- | --- |
| GGTGACCCGAAAGGGACC (((..(((....)))))) | -14.5 kcal/mol | 38.1 °C |
| GCGCTGGGAAACCAGTGC ((.((((....)))).)) | -45.9 kcal/mol | 60.6 °C |
| GTAATCGGAAACGACTAC (((.(((....))).))) | -19.5 kcal/mol | 34.3 °C |
| GGTGTAGGAAACTACACC (((((((....))))))) | -44.8 kcal/mol | 60.4 °C |
| GTCAGGCGAAAGCCAGAC (((.(((....))).))) | -23.4 kcal/mol | 59.8 °C |
| GTATGCGAAAGCACATAC ((((((....)))..))) | -11.2 kcal/mol | 31.8 °C |
| GCCAAACGAAAGTTCGGC (((.(((....))).))) | -36.8 kcal/mol | 51.3 °C |
| GATCTAGCATTAGATC ((((((....)))))) | -43.5 kcal/mol | 47.6 °C |
| GCGTACATACGC ((((....)))) | -24 kcal/mol | 52.1 °C |
| GTGGCCGAAAGGCACAC ((((((....))).))) | -15.1 kcal/mol | 63.1 °C |
| GCTGCTCGAAAGAGAAGC (((.(((....))).))) | -37.6 kcal/mol | 55.5 °C |
| CGACCCCGGAAACGGTCG (((..(((....)))))) | -21.3 kcal/mol | 44.4 °C |
| GACTGGGGAAACCCAGCC (.(((((....))))).) | -15.4 kcal/mol | 44.7 °C |
| GGTTTCGGAAACGGAACC ((((.((....)).)))) | -45 kcal/mol | 52.6 °C |
| GCCGTGCGAAAGCGCAGC ((.(.((....)).).)) | -13 kcal/mol | 49.1 °C |
| GGTCTAACGAAAGTTACC (((..(((....)))))) | -10.2 kcal/mol | 25.5 °C |
| GACTAAGGAAACTTAGCC (.(((((....))))).) | -20.4 kcal/mol | 31.3 °C |
| GGCATCGGAAACAATGCC (((((.(....).))))) | -30.4 kcal/mol | 46.7 °C |
| GCGAGTGGAAACGTTCGC ((((..(....)..)))) | -24.6 kcal/mol | 45.5 °C |
| GGTGGCGGAAACGCTACC (((.(((....))).))) | -39.8 kcal/mol | 59.9 °C |
| GCTAGGTCGAAAGACAGC (((..(((....)))))) | -18.1 kcal/mol | 39.6 °C |
| GATCTTCTCTAAGATC ((((((....)))))) | -35 kcal/mol | 42.8 °C |
| GCCCAGCGAAAGCTCGGC (((.(((....))).))) | -40.4 kcal/mol | 51.3 °C |

| Sequence | folding enthalpy [1] | Tm [2] |
| --- | --- | --- |
| GACTGGACGAAAGTCGTC (((..(((....)))))) | -12.4 kcal/mol | 46.8 °C |
| GCCCACCGAAAGGTAGGC (((.(((....))).))) | -38 kcal/mol | 55.5 °C |
| GATCGGCATCCCGATC ((((((....)))))) | -40.9 kcal/mol | 54.1 °C |
| GGATCCGAAAGGATATCC ((((((....)))..))) | -15.2 kcal/mol | 40.7 °C |
| GCTAACGGAAACGCTAGC ((((.((....)).)))) | -33.9 kcal/mol | 44.8 °C |
| GCCTTTCGAAAGAAGGGC (((.(((....))).))) | -47.5 kcal/mol | 53.6 °C |
| GATCTGTGGACAGATC ((((((....)))))) | -45.1 kcal/mol | 53.2 °C |
| GATCTATCATAGATC ((((((...)))))) | -28 kcal/mol | 40.1 °C |
| GAGAGGGCGAAAGCCCTC (((..(((....)))))) | -6.41 kcal/mol | 66.5 °C |
| GATCATAAAGATGATC ((((((....)))))) | -24.4 kcal/mol | 40 °C |
| GATCGGTAGTCCGATC ((((((....)))))) | -44.4 kcal/mol | 55.6 °C |
| GCCTAACGAAAGTTCGGC (((.(((....))).))) | -34.8 kcal/mol | 52.4 °C |
| GGAGACGAAAGTCTATCC ((((((....)))..))) | -12.5 kcal/mol | 32.8 °C |
| GATCCGAATACGGATC ((((((....)))))) | -38.6 kcal/mol | 57.5 °C |
| GGCACCGGAAACGGTACC ((.((((....)))).)) | -22.5 kcal/mol | 50.7 °C |
| GATCCAACATTGGATC ((((((....)))))) | -43.3 kcal/mol | 50 °C |
| GTGCCCGGAAACGAGCAC ((((.((....)).)))) | -41.2 kcal/mol | 52.8 °C |
| GCTCGGCGAAAGCCCAGC (((.(((....))).))) | -42.5 kcal/mol | 44.2 °C |
| GACGCTGGAAACGGTGTC (((.(.(....).).))) | -28.9 kcal/mol | 42.1 °C |
| GCAGGTGGAAACACCCAC (..((((....))))..) | -10.6 kcal/mol | 32.1 °C |
| GCGTCAAGACGC ((((....)))) | -29.9 kcal/mol | 55.1 °C |
| GATCCAACTATGGATC ((((((....)))))) | -39.6 kcal/mol | 49.6 °C |
| GGTCTTCGAAAGAAAACC (((.(((....))).))) | -25.7 kcal/mol | 35.2 °C |
